Compound activity from PubChem.
The list is not random: actives were taken first. Their share in the collection is about 1.8%.
PG9 Ab binder – binders of HIV-1 gp120 antibody PG9, primary screen, biochemical, TR-FRET; HIV-1 gp120 / PG9 antibody interaction; TR-FRET gp120-PG9 antibody binding; 360,000 tested, 0.43% active; AID 624416, 2012; inhibition, % at 6.7 µM; in the data active = inhibition above about 8.5%
Rev-erbA mod – modulators of Rev-erb alpha DNA binding, primary screen, biochemical, FITC-DNA, fluorescence polarization, uHTS; Nuclear receptor subfamily 1 group D member 1 (Homo sapiens), P20393; Rev-erbα–FITC-DNA binding, 90 min; activity, % at 10 µM; 370,000 tested, 0.79% active; AID 1259318, 2017;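 active = activity above about 14%, limit read from the data; passing the limit was not always enough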;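 note: 0% = DMSO wells with 35 nM protein and 100% = DMSO wells with 750 nM protein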
NR2E3 ag-1 – inhibitors of NR2E3-RetCOR corepressor binding, primary screen, NR2E3 agonist project, biochemical, TR-FRET, GST-NR2E3, biotin-RetCOR. AID 2300, 2010. 1536-well. 320,000 tested, 0.12% active. Photoreceptor-specific nuclear receptor (Homo sapiens), Q9Y5X4. inhibition of corepressor binding, % at 4.78 µM;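 active = percent inhibition above the cutoff of mean plus 3 SD of all tested compounds, set per screening campaign, cut at about 20% in these data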;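 note: 0% = DMSO wells and 100% = biotin wells as full block of FRET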
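Material – GST-tagged NR2E3 plus biotinylated RetCOR corepressor · Quantity – NR2E3 fusion 1.35 nM · Times – 5 h incubation at 4 °C · Medium – pH 7.5 Tris-based buffer · Technique – TR-FRET, Eu(K)-anti-GST donor, streptavidin-D2 acceptor, ex 340, em 617/671 nm · Benchmarks – high control biotin, low control 0.6% DMSO · Format – 1536-well plates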
NR2E3 ag-2 – NR2E3 agonists in two-hybrid cells, primary screen, cell-based, luminescence, CHO-S, Gal4-NCOR/VP16-NR2E3; inhibition of corepressor binding, % at 3.98 µM; luciferase; 360,000 tested, 0.35% active;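 active = inhibition above the mean of all tested compounds plus 3 SD, cut at about 70% in these data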;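 note: 0% = DMSO with NR2E3 transfected cells and 100% = cells lacking NR2E3 construct; higher means lower luciferase signal from less NR2E3 corepressor binding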
GalR3 antagonist – GalR3 antagonists in HEK293 cells, primary screen, cell-based, fluorescence readout. Galanin receptor type 3 (Homo sapiens), O60755. HEK293 GalR3-CNG cAMP membrane potential fluorescence; galR3 body fused to GalR1 C-terminus. inhibition, % at 3 µM. 360,000 tested, 0.44% active. AID 651719, 2012;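 active = inhibition above the screen-wide average plus 3 SD, cut at about 13% in these data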;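 note: forskolin and galanin both at EC90 stimulate the cells; cAMP rise reported by CNG channel membrane potential dye signal; 0% = forskolin plus galanin with DMSO and 100% = forskolin alone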
Target sequence (O60755 1-299 limits assumed): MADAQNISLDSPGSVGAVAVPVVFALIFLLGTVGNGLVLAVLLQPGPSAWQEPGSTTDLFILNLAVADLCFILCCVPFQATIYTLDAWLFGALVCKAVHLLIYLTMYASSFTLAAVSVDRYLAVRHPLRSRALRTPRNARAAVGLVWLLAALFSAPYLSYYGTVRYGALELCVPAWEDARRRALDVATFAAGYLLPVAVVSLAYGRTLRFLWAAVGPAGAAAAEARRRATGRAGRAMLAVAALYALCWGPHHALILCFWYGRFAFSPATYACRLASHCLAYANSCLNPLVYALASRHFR
GalR3 conf – GalR3 antagonist hit confirmation, cell-based, fluorescence, triplicate; shares compounds with GalR3 antagonist; HEK293 GalR3 CNG cAMP biosensor, membrane potential fluorescence; galR3 fused to GalR1 carboxy tail; challenged with forskolin and galanin at EC90; inhibition, % at 3 µM; 1,600 tested, 59% active; AID 652245, 2013;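 active = inhibition above the primary screen's cutoff, the mean inhibition of all screened compounds plus 3 SD, cut at about 13% in these data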;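 note: 0% = forskolin plus galanin and 100% = forskolin alone with DMSO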
HEK-CNG parental – nonspecific cAMP agonists in parental HEK-CNG cells, counter-screen for GalR3 antagonist project, cell-based, fluorescence, high throughput; shares compounds with GalR3 antagonist; HEK293-CNG parental cells, cAMP membrane potential fluorescence; normalised: DMSO wells 0%, forskolin wells 100%; activation, % at 3 µM; 1,600 tested, 10% active; AID 652268, 2013; in the data active = activation above about 1.3%
NR1D1 mod conf – modulators of Rev-erb alpha DNA binding, confirmation, biochemical, FITC-DNA, fluorescence polarization, single point; shares compounds with Rev-erbA mod; 90 min; activation, % at 25 µM; 3,000 tested, 61% active;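 active = activation at or above a set limit, or at least 3 SD above the negative control mean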;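 note: 0% = 35 nM protein with DMSO and 100% = 750 nM protein high control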
The depositor's hits bear a star; . = no result shown.

SMILES | PG9 Ab binder | Rev-erbA mod | NR2E3 ag-1 | NR2E3 ag-2 | GalR3 antagonist | NR1D1 mod conf | others
COc1ccc(C2=Nn3c(nnc3-c3ccccc3OC)SC2)cc1OC1CCOC1 (stereo unspecified) | 0 | -4 | . | 13 | -1 | .
CCCCNC(=O)C1(C(C)=O)CC(C(=O)OCC)=NO1 (stereo unspecified) | . | 1 | . | . | . | .
Cc1cc(=O)n(-c2ccc(C(=O)O)cc2)[nH]1 | 0 | 2 | 14 | -24 | -1 | .
CCCNC(=O)/C(C#N)=C1\N=C(NC(=O)c2cccs2)c2ccccc21 | -2 | 30* | 0 | -31 | 2 | 21*
N#Cc1c(N)oc(-c2cccs2)c1-c1cccs1 | 3 | 24* | 5 | -20 | 0 | 34*
CCOC(=O)Cc1csc(NC(=O)c2ccc(S(=O)(=O)N(CCOC)CCOC)cc2)n1 | -1 | -2 | -1 | -2 | -5 | .
CCn1c2ccccc2c2cc(C=NNC(=O)c3ccoc3C)ccc21 | . | 6 | . | . | . | .
C=CCn1c(COc2ccc(Cl)cc2)nnc1SCC(=O)c1c(N)n(C)c(=O)n(C)c1=O | 0 | 24* | 1 | -15 | 16* | -14 | GalR3 conf=5;HEK-CNG parental=0
O=C(O)CSc1ccc2ccccc2n1 | 4 | 0 | 6 | -38 | -2 | .
COc1cccc(C(=O)c2cc3cc(Cl)ccc3[nH]2)c1 | 1 | 20* | 4 | -106 | -11 | 11
COc1ccc(NCc2nnc(SCC(=O)Nc3ccccc3)n2C)cc1 | -2 | -6 | 1 | -3 | . | . | GalR3 conf=-1;HEK-CNG parental=0
Oc1ccc(C2CNCCc3c2cc(O)c(O)c3Cl)cc1 (stereo unspecified) | 0 | -3 | 2 | -16 | -3 | .
O[C@H]1C[C@H](c2ccccc2)N(Cc2cccs2)C[C@@H]1n1cc(C2CC2)nn1 | 0 | 18* | . | -5 | -5 | 6
CCC(C)(C)c1ccc(OCCCC[n+]2cccc(C)c2C)c(C(C)(C)CC)c1 | -1 | 42* | -3 | 4 | 15* | 43* | GalR3 conf=67*;HEK-CNG parental=1.3*
O=C(Nc1ccc(Oc2ccccc2)cc1)c1csc(COCCO)n1 | -2 | 15* | . | -37 | 92* | 1 | GalR3 conf=113*;HEK-CNG parental=-1
COc1ccc(-n2c(-c3ccc(Cl)cc3)c[n+]3c2CCCCC3)cc1 | -1 | 4 | 0 | -5 | -5 | .
C[C@@H]1CC2C3CCC4=CC(=O)C=C[C@]4(C)[C@@]3(F)[C@@H](O)C[C@]2(C)[C@@]1(O)C(=O)CO (stereo partly specified) | . | -5 | . | . | . | .
CC1CC(C)CN(c2oc(-c3ccccc3Cl)nc2C#N)C1 (stereo unspecified) | -1 | 18* | -2 | -18 | -2 | -14
C#CCNC(=O)C[C@@H]1C(=O)N2CCCC3=C2[C@@]1(C(=O)OCC)CCC3 | . | -1 | . | . | . | .
Cc1cc(C)cc(OCC(C)CN2CCC(C(O)(c3ccccc3)c3ccccc3)CC2)c1 (stereo unspecified) | . | -3 | . | . | . | .
Fc1cccc(-c2nnn3c2nc(Cl)c2ccccc23)c1 | 1 | 90* | . | -69 | 14* | 19* | GalR3 conf=6;HEK-CNG parental=3.8*
O=C(NCc1ccccn1)c1ccc(Cn2c(=S)[nH]c3ccccc3c2=O)cc1 | -3 | 0 | 8 | -6 | -3 | .
